Here are results for 25 molecules from ChEMBL document CHEMBL1153538, “Discovery of novel antileishmanial agents in an attempt to synthesize pentamidine-aplysinopsin hybrid molecule” (J Med Chem, 2009).

SMILES strings stand for the structures. pIC50: −log10 of the molar value. Values after ≈ are worked out from the molar mass of the structure shown. Active and inactive are the calls of the source. No cut-off for these calls is given here.

Data set [1] deals with Leishmania donovani. Nature of the data set: Antileishmanial activity against Leishmania donovani MHOM/IN/Dd8 amastigote carrying firefly luciferase gene infected in mouse J774A1 cells assessed as relative luminescence unit at 10 ug/mL after 72 hrs. It is filed as functional. To be noted: MHOM/IN/Dd8, J774.A1, 72 h.
The subject of data set [2] is J774.A1. Kind of data set: Cytotoxicity against mouse J774A1 by MTT assay. It is filed as cell-based. In short, it runs like this: (§1)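 J774A.1 or KB cells were grown in RPMI with 10% FCS. Exponentially growing cells (1 × 10⁴/well) were exposed to a range of compound concentrations (DMSO stocks diluted in medium) for 72 h at 37 °C. MTT was added for 2 h, formazan was dissolved in DMSO, and absorbance was read at 544 nm. IC50 was the concentration giving 50% viability loss versus medium-only cells, estimated by template.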

In data set [3] the test system is Leishmania donovani. Kind of data set: Antileishmanial activity against Leishmania donovani MHOM/IN/Dd8 […] carrying firefly luciferase gene infected in mouse J774A1 cells assessed as relative luminescence unit at 10 ug/mL after 72 hrs. Type of data set: functional. To be noted: for inhibition at 10 µg/mL: MHOM/IN/Dd8, J774.A1, 72 h; for inhibition: J774.A1.

Another data set relates to KB. Kind of data set: Cytotoxicity against human KB cells by MTT assay. Type of data set: cell-based. In short, it runs like this:
as §1

Data set [4] in a line: Selectivity index, ratio of IC50 for Leishmania donovani MHOM/IN/Dd8 amastigote to IC50 for human KB cells.
The subject of data set [5] is Leishmania donovani. Kind of data set: Antileishmanial activity against Leishmania donovani MHOM/IN/Dd8 amastigote carrying firefly luciferase gene infected in mouse J774A1 cells assessed as relative luminescence unit after 72 hrs. Type of data set: functional, organism-based. The conditions noted are these: MHOM/IN/Dd8, J774.A1, 72 h. In short, it runs like this: (§2)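 J774A.1 macrophages (1.5 × 10⁴/well) were seeded in RPMI-1640 with 10% FCS at 37 °C under CO₂. After 24 h they were infected with stationary-phase luciferase-expressing promastigotes (4 × 10³/well). The medium was then replaced with compound at 0.195-12.5 μg/mL for 72 h. Steady Glo luminescence (RLU) was read, and inhibition was calculated against untreated controls. IC50 values are the mean of two independent assays.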

Data set [6] has as its system Leishmania donovani. Kind of data set: Antileishmanial activity against Leishmania donovani MHOM/IN/Dd8 amastigote carrying firefly luciferase gene infected in mouse J774A1 cells assessed as relative luminescence unit at 12.5 ug/mL after 72 hrs. Type of data set: functional. The conditions noted are these: for inhibition: J774.A1. In short, it runs like this: as §2

Data set [7] concerns Leishmania donovani. Kind of data set: Ratio of drug to pentamidine for antileishmanial activity against Leishmania donovani MHOM/IN/Dd8 in mouse J774A1 cells by intracellular amastigote assay. Type of data set: functional, J774.A1.
For data set [8], the system named is Leishmania donovani. Nature of the data set: Antileishmanial activity against Leishmania donovani MHOM/IN/Dd8 amastigote infected in golden hamster assessed as parasite reduction at 50 mg/kg, ip for 5 consecutive days. Type of data set: functional. Set-up: scale not given: the % may be the effect or the level left. To be noted: route intraperitoneal. In short, it runs like this:
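Golden hamsters (40-45 g) were infected intracardially with 1 × 10⁷ amastigotes. Animals with +1 infection by spleen biopsy were randomized, 5-6 per sample. Intraperitoneal dosing started 2 days after biopsy and ran for 5 consecutive days. Biopsies taken 7 days after the last dose were Giemsa-stained and counted. Percentage inhibition was corrected for initial burden and the rise in untreated controls.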

In data set [9] the test system is J774.A1. Kind of data set: Cytotoxicity against mouse J774A1 at 12.5 ug/mL by MTT assay. It is filed as cell-based.

For `Nc1cc(OCCCCCn2cc(/C=C3\NC(=S)NC3=O)c3ccccc32)ccn1`, the inhibition at 10 µg/mL with Leishmania donovani [1] turned out to be 32.2%.
In the case of `N#Cc1ccc(OCCCCCn2cc(/C=C3\NC(=N)NC3=O)c3ccccc32)cc1`, in the data set on Leishmania donovani [1], the inhibition at 10 µg/mL was determined as 0%.
Molecule `CSC1=N/C(=C\c2cn(CCCCCOc3ccc(C#N)cc3)c3ccccc23)C(=O)N1` registered an IC50 in the data set with J774.A1 [2] greater than 100 µg/mL. Moreover, in the data set with Leishmania donovani [3], the inhibition at 10 µg/mL was found to be 75.4%.
On the same counts, the results for `CSC1=N/C(=C\c2cn(CCCCCOc3ccc(C#N)cc3)c3ccccc23)C(=O)N1C` are greater than 100 µg/mL and 63.2%.
Turning to `N=C(N)c1ccc(OCCCCCOc2ccc(C(=N)N)cc2)cc1.O=S(=O)(O)CCO`, the negative logarithm of the IC50 (pIC50) with KB was 5.57; in the data set with Leishmania donovani [5], 4.69. Moreover, the “Ratio IC50” value in data set [4] was less than 1.
As for `O=C1N/C(=N\Cc2ccccc2)N/C1=C\c1c[nH]c2ccccc12`, the inhibition entry in the data set on Leishmania donovani [6] and in the data set on Leishmania donovani [3] was “inactive” throughout.
In the case of `COc1ccc(C/N=C2\NC(=O)/C(=C/c3cn(CCCCCOc4ccc(C#N)cc4)c4ccccc34)N2)cc1OC`, the inhibition entry in the data set on Leishmania donovani [6] is “inactive”. In addition, the inhibition at 10 µg/mL in the data set on Leishmania donovani [3] stood at 93.7%.
On to `COc1ccc(C/N=C2\NC(=O)/C(=C/c3c[nH]c4ccccc34)N2)cc1OC`, for which the inhibition result in the data set on Leishmania donovani [6] and with Leishmania donovani [3] was “inactive” each time.
For the molecule `CN1C(=S)NC(=O)/C1=C\c1cn(CCCCCOc2ccc(/C(N)=N/O)cc2)c2ccccc12`, the pIC50 is 3.96 in the data set on KB and 5.70 in the data set with Leishmania donovani [5]. In addition, in the data set on Leishmania donovani [7], the “fold change (FC)” value is on record as 10. Further, the “Ratio IC50” value in data set [4] is recorded as 53.4. In addition, the inhibition at 10 µg/mL came to 88.2% with Leishmania donovani [3] and 99.3% in the data set with Leishmania donovani [1].
`N#Cc1ccc(OCCCCCn2cc(/C=C3\N/C(=N/c4ccccc4)NC3=O)c3ccccc32)cc1`: in the data set with Leishmania donovani [6], the inhibition result was “inactive”. The inhibition at 10 µg/mL in the data set with Leishmania donovani [3] was found to be 92.8%.
For `O=C1NC(=S)N/C1=C\c1cn(CCCCCN2CCN(c3ccccc3)CC2)c2ccccc12`, the inhibition entry with Leishmania donovani [6] is “inactive”. This molecule displayed a 50% inhibitory concentration (IC50) in the data set on J774.A1 [2] greater than 100 µg/mL. Moreover, in the data set on Leishmania donovani [3], the inhibition at 10 µg/mL is 88.3%.
As for `NC(=O)c1ccc(OCCCCCn2cc(/C=C3\NC(=S)NC3=O)c3ccccc32)cc1` (mixture of isomers), the inhibition at 10 µg/mL in the data set on Leishmania donovani [1] worked out at 48.9%.
Still for that read-out and setting: the result for `N/C(=N\O)c1ccc(OCCCCCn2cc(/C=C3\NC(=S)NC3=O)c3ccccc32)cc1` (mixture of isomers) reads 0%.
For the molecule `N#Cc1ccc(OCCCCCn2cc(/C=C3\N/C(=N/Cc4ccccc4)NC3=O)c3ccccc32)cc1`, the inhibition entry in the data set with Leishmania donovani [6] is “inactive”. Besides, in the data set on Leishmania donovani [3], the inhibition at 10 µg/mL stood at 93.9%.
For `N#Cc1ccc(OCCCCCn2cc(/C=C3\NC(=S)NC3=O)c3ccccc32)cc1`, the inhibition at 12.5 µg/mL with Leishmania donovani [6] (MHOM/IN/Dd8, J774.A1, 72 h) was 62%. Besides, the values for the Activity with Leishmania donovani [8] and in the data set with J774.A1 [9] were 62.1% and “Non-toxic”, respectively. The inhibition at 10 µg/mL in the data set on Leishmania donovani [3] is 95.1%. Moreover, the negative-log IC50 (pIC50) in the data set with Leishmania donovani [5] was 4.74.
For the molecule `N#Cc1ccc(OCCCCn2cc(/C=C3\NC(=S)NC3=O)c3ccccc32)cc1`, the concentration for half-maximal inhibition (IC50) in the data set with J774.A1 [2] was greater than 100 µg/mL. Besides, the inhibition at 10 µg/mL with Leishmania donovani [3] was 58.8%.
`N#Cc1ccc(OCCCCCCn2cc(/C=C3\NC(=S)NC3=O)c3ccccc32)cc1`: the IC50 in the data set on J774.A1 [2] is 2.3 µg/mL (≈ 5.17 µM). For the same molecule, in the data set with Leishmania donovani [3], the inhibition at 10 µg/mL was 71.3%.
On the same counts, the results for `CN1C(=S)NC(=O)/C1=C\c1cn(CCCCCOc2ccc(C#N)cc2)c2ccccc12` are 14.8 µg/mL (≈ 33.3 µM) and 46.4%.
For `O=C1NC(=S)N/C1=C\c1cn(CCCCCOc2ccccc2)c2ccccc12`, the concentration for half-maximal inhibition (IC50) in the data set with J774.A1 [2] is greater than 100 µg/mL. Also, the inhibition at 10 µg/mL with Leishmania donovani [3] came out at 40.7%.
In the case of `N#Cc1ccc(OCCCCCn2cc(/C=C3\NC(=S)NC3=O)c3cccnc32)cc1`, the pIC50 is 3.73 in the data set with KB and 5.19 with Leishmania donovani [5]. The “Ratio IC50” value in [4] amounted to 28.6. The inhibition at 10 µg/mL in the data set on Leishmania donovani [1] came to 97%.
As for `N#Cc1ccc(OCCCCCn2cc(C=O)c3ccccc32)cc1`, the inhibition entry with Leishmania donovani [6] and in the data set on Leishmania donovani [3] was “inactive” each time.
On to `CCCC/N=C1\NC(=O)/C(=C/c2cn(CCCCCOc3ccc(C#N)cc3)c3ccccc23)N1`, for which the inhibition result in the data set with Leishmania donovani [6] is “inactive”. The inhibition at 10 µg/mL with Leishmania donovani [3] is 88%.
As to `O=C1NC(=S)N/C1=C\c1c[nH]c2ccccc12`, the inhibition result in the data set with Leishmania donovani [6] and with Leishmania donovani [3] was “inactive” throughout.
Take `N#Cc1ccc(OCCCCCn2cc(/C=C3\NC(=S)NC3=O)c3cc(Br)ccc32)cc1` (mixture of isomers): in the data set on Leishmania donovani [1], the inhibition at 10 µg/mL amounted to 12.6%.
Consider `N#Cc1ccc(OCCCCCn2cc(/C=C3\NC(=O)NC3=O)c3ccccc32)cc1`, for which the inhibition result in the data set on Leishmania donovani [6] and in the data set on Leishmania donovani [3] was “inactive” throughout. Besides, in the data set with J774.A1 [2], the half-inhibitory concentration (IC50) is 33 µg/mL (≈ 79.6 µM).
